The source of these data is ChEMBL document CHEMBL2021824, “Structural modifications modulate stability of glutathione-activated arylated diazeniumdiolate prodrugs” (Bioorg Med Chem, 2012).

As usually defined, the pIC50 is −log10 of the IC50, conventionally taken in molar units. A lower pIC50 goes with a high IC50.

Data set [1] deals with NCI-H1703. The data set is described as follows: Antiproliferative activity against human NCI-H1703 cells after 48 hrs by MTT assay. In kind it is functional, cell-based. As to conditions: NCI-H1703, 48 h. For orientation: Tetrazolium assays rely on reduction of a dye to a coloured formazan, in cell work by metabolically active cells.
A short description of data set [2]: Half life of the compound in GSH-containing buffer. It is filed as physicochemical. The procedure, abridged:
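Loss of the diazeniumdiolate chromophore followed by UV-visible spectrophotometry at 37 °C. Absorbance was tracked at each compound's λmax. kobs came from a first-order exponential fit and half-life was derived from it. Mean (SE).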

Data set [3] is described as follows: Prodrug activation assessed as GSH-induced nitric oxide production per mol of the compound by chemiluminescence assay. It is filed as physicochemical. The gist of the method:
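Phosphate buffer, pH 7.4, containing 4 mM GSH at 37 °C was sparged with inert gas until the detector response was steady. The prodrug was then injected and NO release followed over time. The release curve was integrated to give mol NO per mol compound, reported as mean (SE).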

Data set [4] deals with NCI-H1703. Description: Metabolic stability in human NCI-H1703 cells assessed as formation of arylated GSH at 5 uM after 5 mins by LC/MS analysis. In kind it is ADME, cell-based. The settings on record: nci-h1703, 5 min. The gist of the method: (§1)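 H1703 cells plated in flasks and incubated overnight at 37 °C, then treated with 5 μM compound for 5, 30 or 60 min. Cells lysed by scraping in 10 mM HCl with freeze-thaw cycles, then deproteinized with 5-sulfosalicylic acid and centrifuged. Supernatant analyzed by LC/MS with positive APCI on a C18 column using a water/acetonitrile/0.1% formic acid gradient. Extracted ion chromatograms tracked parent and arylated GSH.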

The subject of data set [5] is NCI-H1703. The data set is described as follows: Metabolic stability in human NCI-H1703 cells assessed as formation of arylated GSH at 5 uM after 30 mins by LC/MS analysis. The settings on record: nci-h1703, 0.5 h. In kind it is ADME, cell-based. The procedure, abridged:
as §1

In data set [6] the test system is NCI-H1703. Description: Metabolic stability in human NCI-H1703 cells assessed as formation of arylated GSH at 5 uM after 60 mins by LC/MS analysis. It is filed as ADME, cell-based. The settings on record: nci-h1703, 1 h. The gist of the method: as §1
Data set [7] has as its system NCI-H1703. The data set is described as follows: Antitumor activity against human NCI-H1703 cells xenografted in athymic NCr-nu/nu mouse at 20 umol/kg, ip 5 times a week for 4-weeks relative to control. It is filed as functional, organism-based. The gist of the method: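 H1703 cells implanted in the flank of 7-week-old female athymic NCr-nu/nu mice. Dosing started once tumors reached 2 × 2 × 2 mm3 (typically four weeks). Compound was given as Pluronic P123 micelles at 20 μmol/kg ip, five times a week for four weeks. Vehicle controls received 2.25% Pluronic P123 in PBS. Tumors measured by caliper and body weights tracked. Welch-corrected t-test.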
On the technique in general: In xenograft studies the graft and the host belong to different species.

Data set [8] deals with H1703. The data set is described as follows: Induction of SAPK/JNK phosphorylation in human H1703 cells at 1 uM after 4 hrs by Western blotting analysis. It is filed as cell-based. The procedure, abridged:
(§2)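 H1703 lung adenocarcinoma cells exposed to 1 μM compound for 4 h. Western blots probed for phospho-SAPK/JNK, phospho-c-jun, ATF3, PARP (full-length and 89-kDa cleaved fragment) and cleaved effector caspases 3 and 7.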
(In general: Immunoblotting shows a protein as a band on a membrane.)

Data set [9] has as its system H1703. Description: Induction of SAPK/JNK-mediated c-jun phosphorylation in human H1703 cells at 1 uM after 4 hrs by Western blotting analysis. In kind it is cell-based. The procedure, abridged: as §2
The nature of data set [10]: Induction of SAPK/JNK-mediated ATF3 upregulation in human H1703 cells at 1 uM after 4 hrs by Western blotting analysis. It is filed as cell-based. The procedure, abridged: as §2
Data set [11] concerns NCI-H1703. The data set is described as follows: Induction of apoptosis in human NCI-H1703 cells assessed as PARP cleavage at 1 uM after 4 hrs by Western blotting analysis. It is filed as functional, cell-based. The procedure, abridged: as §2
Data set [12] deals with NCI-H1703. The data set is described as follows: Induction of apoptosis in human NCI-H1703 cells assessed as cleaved of caspase 3 level at 1 uM after 4 hrs by Western blotting analysis. In kind it is functional, cell-based. The gist of the method:
as §2

Data set [13] concerns NCI-H1703. The data set is described as follows: Induction of apoptosis in human NCI-H1703 cells assessed as cleaved of caspase 7 level at 1 uM after 4 hrs by Western blotting analysis. In kind it is functional, cell-based. The procedure, abridged: as §2

pIC50: −log10 of the molar value. Active and inactive are the calls of the source. No cut-off for these calls is given here.

Turning to `CCOC(=O)N1CCCN(/[N+]([O-])=N/Oc2ccc(C#N)cc2[N+](=O)[O-])CC1`, the pIC50 in the data set with NCI-H1703 [1] was 6.17. Also, the t1/2 in data set [2] is recorded as 42.6 min. In [3], the NO yield was 1.96 mol/mol.

Turning to `CCOC(=O)N1CCCN(/[N+]([O-])=N/Oc2ccc([N+](=O)[O-])cc2[N+](=O)[O-])CC1`, the NO yield in [3] was 2 mol/mol.

In the data set with NCI-H1703 [1], `CCOC(=O)N1CCN(/[N+]([O-])=N/Oc2ccc([N+](=O)[O-])cc2C#N)CC1` showed a pIC50 of 6.26. The t1/2 in data set [2] is on record as 33.6 min. Besides, in data set [3], the NO yield amounted to 2.04 mol/mol. In addition, the results for the Stability result in the data set with NCI-H1703 [4], in the data set on NCI-H1703 [5] and with NCI-H1703 [6] were “Stable”, “Stable” and “Unstable”, respectively. Further, the outcome (in the data set with NCI-H1703 [7]; with H1703 [8]; in the data set on H1703 [9]; in data set [10]; in the data set on NCI-H1703 [11]; in the data set on NCI-H1703 [12]) was Active. The outcome in the data set on NCI-H1703 [13] was Active.

For the molecule `CCOC(=O)N1CCN(/[N+]([O-])=N/Oc2ccc(C#N)cc2C#N)CC1`, the pIC50 with NCI-H1703 [1] was below 4.70. Also, the t1/2 in [2] is 918 min.

As to `CCOC(=O)N1CCN(/[N+]([O-])=N/Oc2ccc(C#N)cc2[N+](=O)[O-])CC1`, the pIC50 in the data set with NCI-H1703 [1] is 6.14. Also, the t1/2 in data set [2] amounted to 22.1 min. Also, the NO yield in [3] was found to be 2.02 mol/mol.

With `CCOC(=O)N1CCCN(/[N+]([O-])=N/Oc2ccc([N+](=O)[O-])cc2C#N)CC1`, in the data set with NCI-H1703 [1], the pIC50 was 5.58. Further, the t1/2 in data set [2] is on record as 66 min. The NO yield in data set [3] worked out at 2.01 mol/mol.

Molecule `CCOC(=O)N1CCN(/[N+]([O-])=N/Oc2ccc([N+](=O)[O-])cc2[N+](=O)[O-])CC1` gave a pIC50 in the data set on NCI-H1703 [1] of 5.97. Besides, the NO yield in data set [3] amounted to 1.96 mol/mol.
